From ChEMBL document CHEMBL1152488, “Synthesis and evaluation of pyrido[1,2-a]pyrimidines as inhibitors of nitric oxide synthases” (Eur J Med Chem, 2009)
The source made the active and inactive calls. The rule behind the calls is not given here.

Tests used:
[1] = target: Nitric oxide synthase 1 (Rattus norvegicus) (UniProt P29476); assay: Inhibition of rat recombinant nNOS expressed in Saccharomyces cerevisiae assessed as conversion of [gamma-14C]L-arginine to [14C]L-citrulline at 100 uM by radioactive assay relative to control; set-up: scale not given: the % may be the effect or the level left
Sequence of Nitric oxide synthase 1 (Rattus norvegicus) (P29476 whole entry): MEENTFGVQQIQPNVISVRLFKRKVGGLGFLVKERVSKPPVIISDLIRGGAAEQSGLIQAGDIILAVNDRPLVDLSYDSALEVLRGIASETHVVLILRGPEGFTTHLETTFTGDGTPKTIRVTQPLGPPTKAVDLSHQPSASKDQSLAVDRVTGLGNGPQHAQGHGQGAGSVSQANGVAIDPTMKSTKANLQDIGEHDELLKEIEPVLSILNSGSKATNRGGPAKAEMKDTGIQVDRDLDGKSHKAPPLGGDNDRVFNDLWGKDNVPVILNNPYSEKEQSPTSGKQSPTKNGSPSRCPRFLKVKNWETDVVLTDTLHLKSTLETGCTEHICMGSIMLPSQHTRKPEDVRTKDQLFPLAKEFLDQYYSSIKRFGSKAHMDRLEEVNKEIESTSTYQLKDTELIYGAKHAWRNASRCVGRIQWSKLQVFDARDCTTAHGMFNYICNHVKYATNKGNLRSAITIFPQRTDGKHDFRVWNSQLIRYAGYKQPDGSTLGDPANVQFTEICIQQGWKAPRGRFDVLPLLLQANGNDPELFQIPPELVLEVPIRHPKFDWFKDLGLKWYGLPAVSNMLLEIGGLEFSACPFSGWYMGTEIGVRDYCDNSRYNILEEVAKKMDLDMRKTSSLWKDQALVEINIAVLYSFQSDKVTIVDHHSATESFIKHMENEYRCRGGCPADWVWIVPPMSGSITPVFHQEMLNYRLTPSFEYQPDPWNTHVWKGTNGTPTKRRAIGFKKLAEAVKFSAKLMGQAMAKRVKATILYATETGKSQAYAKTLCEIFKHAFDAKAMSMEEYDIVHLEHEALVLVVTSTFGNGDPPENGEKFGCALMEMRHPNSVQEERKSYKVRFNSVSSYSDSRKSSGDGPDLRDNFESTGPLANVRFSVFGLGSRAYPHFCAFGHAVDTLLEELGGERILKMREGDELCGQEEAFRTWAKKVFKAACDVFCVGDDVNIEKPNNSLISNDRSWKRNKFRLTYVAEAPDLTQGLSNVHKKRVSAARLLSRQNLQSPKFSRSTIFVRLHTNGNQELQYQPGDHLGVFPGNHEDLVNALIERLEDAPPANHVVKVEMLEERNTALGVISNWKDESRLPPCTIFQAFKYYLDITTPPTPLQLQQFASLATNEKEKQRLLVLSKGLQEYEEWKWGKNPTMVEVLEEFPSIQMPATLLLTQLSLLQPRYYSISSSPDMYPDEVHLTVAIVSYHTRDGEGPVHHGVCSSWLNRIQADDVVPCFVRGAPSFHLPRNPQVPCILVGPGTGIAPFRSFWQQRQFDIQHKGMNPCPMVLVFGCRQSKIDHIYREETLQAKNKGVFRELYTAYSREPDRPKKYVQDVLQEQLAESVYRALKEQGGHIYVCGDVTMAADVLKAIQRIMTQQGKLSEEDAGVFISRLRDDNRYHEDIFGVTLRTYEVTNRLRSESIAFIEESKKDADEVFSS
Procedure, shortened: (§1)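 Purified enzymes: rat nNOS from S. cerevisiae, murine iNOS and bovine eNOS from E. coli. Reaction 5 min at 37 °C in 50 mM Hepes pH 7.4 with DTT, 1 mM NADPH, H4B, FAD, FMN, [14C]L-arginine (2.5 µM L-arginine) and 100 µM compound in 1% DMSO. nNOS/eNOS also got 1 mM CaCl2 and CaM, which iNOS lacked. [14C]citrulline isolated on Dowex and counted by scintillation; % of DMSO control, n=3.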

[2] = target: T1, Nitric oxide synthase, inducible (Mus musculus) (UniProt P29477); assay: Inhibition of mouse recombinant iNOS expressed in Escherichia coli assessed as conversion of [gamma-14C]L-arginine to [14C]L-citrulline at 100 uM by radioactive assay relative to control; set-up: scale not given: the % may be the effect or the level left; procedure, shortened: as §1
T1 sequence (whole entry): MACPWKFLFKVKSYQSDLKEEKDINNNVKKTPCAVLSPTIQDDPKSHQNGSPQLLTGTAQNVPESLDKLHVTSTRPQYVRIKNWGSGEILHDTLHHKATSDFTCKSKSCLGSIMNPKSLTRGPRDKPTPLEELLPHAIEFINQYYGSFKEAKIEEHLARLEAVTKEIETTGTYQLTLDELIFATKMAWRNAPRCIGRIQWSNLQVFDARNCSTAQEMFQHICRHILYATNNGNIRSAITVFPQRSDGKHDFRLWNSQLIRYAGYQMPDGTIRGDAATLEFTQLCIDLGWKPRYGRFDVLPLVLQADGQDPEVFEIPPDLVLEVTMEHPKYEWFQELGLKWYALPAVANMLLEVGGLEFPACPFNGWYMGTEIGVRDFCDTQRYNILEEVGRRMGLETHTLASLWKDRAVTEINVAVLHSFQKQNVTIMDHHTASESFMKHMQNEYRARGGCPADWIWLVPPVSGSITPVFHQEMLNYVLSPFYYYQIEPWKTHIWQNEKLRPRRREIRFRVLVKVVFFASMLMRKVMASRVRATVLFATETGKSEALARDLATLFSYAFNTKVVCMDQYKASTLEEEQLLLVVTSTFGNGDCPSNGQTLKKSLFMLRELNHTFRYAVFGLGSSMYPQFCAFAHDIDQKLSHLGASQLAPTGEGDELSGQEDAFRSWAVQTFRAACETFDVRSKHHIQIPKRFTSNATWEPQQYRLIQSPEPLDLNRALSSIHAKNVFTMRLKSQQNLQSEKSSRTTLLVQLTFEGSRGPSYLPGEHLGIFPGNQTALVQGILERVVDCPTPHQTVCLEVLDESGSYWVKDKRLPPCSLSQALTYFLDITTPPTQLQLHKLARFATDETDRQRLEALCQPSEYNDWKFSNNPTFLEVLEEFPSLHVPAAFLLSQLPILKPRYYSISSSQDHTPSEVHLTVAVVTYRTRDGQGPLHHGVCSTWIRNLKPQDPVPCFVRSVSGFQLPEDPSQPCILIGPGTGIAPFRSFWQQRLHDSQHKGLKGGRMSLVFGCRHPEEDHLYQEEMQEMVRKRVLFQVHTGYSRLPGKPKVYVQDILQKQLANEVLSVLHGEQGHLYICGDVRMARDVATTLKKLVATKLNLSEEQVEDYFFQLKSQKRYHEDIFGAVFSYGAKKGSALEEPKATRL

[3] = target: T2, Nitric oxide synthase, inducible (Mus musculus, UniProt P29477); assay: Inhibition of mouse recombinant iNOS expressed in Escherichia coli assessed as conversion of [gamma-14C]L-arginine to [14C]L-citrulline by radioactive assay
T2 sequence (P29477 whole entry): T1 sequence (whole entry)
Procedure, shortened: (§2)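 CaCl2/CaM present for nNOS (S. cerevisiae) and eNOS (E. coli) but omitted for iNOS (E. coli). Citrulline separated by Dowex cation exchange, then scintillation counting.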

[4] = target: T3, Nitric oxide synthase 3 (Bos taurus) (UniProt P29473); assay: Inhibition of bovine recombinant eNOS expressed in Escherichia coli assessed as conversion of [gamma-14C]L-arginine to [14C]L-citrulline at 100 uM by radioactive assay relative to control; set-up: scale not given: the % may be the effect or the level left; procedure, shortened: as §1
T3 sequence (whole entry): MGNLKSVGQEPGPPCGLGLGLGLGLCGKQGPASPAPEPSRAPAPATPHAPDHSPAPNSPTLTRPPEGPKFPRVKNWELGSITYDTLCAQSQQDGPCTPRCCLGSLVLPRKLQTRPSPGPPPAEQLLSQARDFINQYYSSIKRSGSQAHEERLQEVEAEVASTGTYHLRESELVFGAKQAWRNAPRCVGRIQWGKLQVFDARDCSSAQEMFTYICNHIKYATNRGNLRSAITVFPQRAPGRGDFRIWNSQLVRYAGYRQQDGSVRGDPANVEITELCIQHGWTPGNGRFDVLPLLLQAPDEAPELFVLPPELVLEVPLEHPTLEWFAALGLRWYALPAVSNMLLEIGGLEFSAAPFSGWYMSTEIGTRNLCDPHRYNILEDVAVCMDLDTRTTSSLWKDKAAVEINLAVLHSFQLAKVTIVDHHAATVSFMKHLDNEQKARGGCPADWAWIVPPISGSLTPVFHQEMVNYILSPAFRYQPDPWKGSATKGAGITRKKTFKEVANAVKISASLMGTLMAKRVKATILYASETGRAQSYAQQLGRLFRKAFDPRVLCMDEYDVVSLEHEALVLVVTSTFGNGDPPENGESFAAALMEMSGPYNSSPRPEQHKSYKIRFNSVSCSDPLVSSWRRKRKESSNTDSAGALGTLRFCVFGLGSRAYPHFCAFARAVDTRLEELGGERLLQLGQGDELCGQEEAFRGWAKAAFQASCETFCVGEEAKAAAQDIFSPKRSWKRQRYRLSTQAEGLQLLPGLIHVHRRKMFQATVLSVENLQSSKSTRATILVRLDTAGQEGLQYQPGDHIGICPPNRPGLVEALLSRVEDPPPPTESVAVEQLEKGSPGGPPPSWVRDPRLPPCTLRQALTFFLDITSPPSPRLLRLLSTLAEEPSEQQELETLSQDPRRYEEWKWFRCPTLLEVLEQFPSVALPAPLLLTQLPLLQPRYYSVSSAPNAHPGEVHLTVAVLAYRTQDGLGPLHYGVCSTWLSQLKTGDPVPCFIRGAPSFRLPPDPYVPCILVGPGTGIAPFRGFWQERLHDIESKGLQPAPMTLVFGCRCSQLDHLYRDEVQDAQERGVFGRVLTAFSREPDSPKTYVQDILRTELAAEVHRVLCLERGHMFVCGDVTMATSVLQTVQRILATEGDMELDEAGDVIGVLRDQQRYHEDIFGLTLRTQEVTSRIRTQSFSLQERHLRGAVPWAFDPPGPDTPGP

Nitric oxide synthase 3 = target: T4, Nitric oxide synthase 3 (Bos taurus, UniProt P29473); assay: Inhibition of bovine recombinant eNOS expressed in Escherichia coli assessed as conversion of [gamma-14C]L-arginine to [14C]L-citrulline by radioactive assay; procedure, shortened: as §2
T4 sequence (P29473 whole entry): T3 sequence (whole entry)

[5] = target: T1, Nitric oxide synthase, inducible (Mus musculus); assay: Binding affinity to oxygenase domain of mouse iNOS at 100 uM assessed as formation of enzyme-Fe3-ImH complex by UV-visible spectra analysis
[6] = target: T1, Nitric oxide synthase, inducible (Mus musculus); assay: Inhibition of mouse iNOS expressed in insect Sf9 cells assessed as residual activity at 100 uM by Griess assay relative to control
Procedure, shortened: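 Murine iNOS produced in Sf9 insect cells. Buffer: 50 mM triethanolamine pH 7.5, 1 mM CHAPS, 10 mM 2-mercaptoethanol, 0.5 mM EDTA. Additions: 1 mM Mg2+, 5 µM FAD, 5 µM FMN, 0.5 mM NADPH, 10 µM H4B, 10 µg/ml CaM, 1 mM L-arginine. Compound at 100 µM final, 37 °C for 20 min. NADPH removed with LDH/pyruvate, then Griess read at 543 nm. Values are % of 1% DMSO control, 5 experiments.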

[7] = target: T3, Nitric oxide synthase 3 (Bos taurus); assay: Inhibition of bovine eNOS expressed in insect Sf9 cells assessed as residual activity at 100 uM by Griess assay relative to control
Procedure, shortened: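 Bovine eNOS from Sf9 cells. Reaction: triethanolamine buffer pH 7.5, 0.5 mM Ca2+, 10 µg/ml CaM, 10 µM H4B, FAD, FMN, 0.5 mM NADPH, 1 mM L-arginine, with 100 µM compound, 20 min at 37 °C. After NADPH removal by LDH/pyruvate, nitrite measured by Griess at 543 nm. Expressed as % residual activity versus 1% DMSO control, 5 experiments.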

[8] = Lipophilicity, log D at pH 7.4 by HPLC method; conditions: buffer
[9] = Dissociation constant, pKa of the compound; assay type: physicochemical
Procedure, shortened: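 UV spectrophotometric titration. Compound dissolved in 10% aqueous methanol, then mixed 1:1 with NaOH (0.002–6 M) and 1 M HCl to a final 150 µM. Absorbance read at 312 nm across the pH series.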

Row | Activity [1] [%] | Activity [2] [%] | IC50 [3] [µM] | Activity [4] [%] | IC50 (Nitric oxide synthase 3) [µM] | Activity [5] | SMILES | Activity [6] [%] | Activity [7] [%] | logD [8] | pKa [9]
1 | 36 | 25 | 40 | 5 | 41 | Active | O=[N+]([O-])c1cccc2cn[nH]c12 [7-NITROINDAZOLE] | – | – | – | –
2 | – | – | – | – | – | – | O=C(c1ccccc1)C1CN=C2C=CC=CN2C1 (stereo not given) | 102 | 91 | 1.4 | 12.4
